Key:
[1] = target: T1, lipopolysaccharide-responsive beige-like anchor protein (LRBA) (Homo sapiens, UniProt P50851); assay: ITC with purified LRBA PH domain; assay type: binding
Target sequence in this assay (P50851 2073-2489 limits assumed): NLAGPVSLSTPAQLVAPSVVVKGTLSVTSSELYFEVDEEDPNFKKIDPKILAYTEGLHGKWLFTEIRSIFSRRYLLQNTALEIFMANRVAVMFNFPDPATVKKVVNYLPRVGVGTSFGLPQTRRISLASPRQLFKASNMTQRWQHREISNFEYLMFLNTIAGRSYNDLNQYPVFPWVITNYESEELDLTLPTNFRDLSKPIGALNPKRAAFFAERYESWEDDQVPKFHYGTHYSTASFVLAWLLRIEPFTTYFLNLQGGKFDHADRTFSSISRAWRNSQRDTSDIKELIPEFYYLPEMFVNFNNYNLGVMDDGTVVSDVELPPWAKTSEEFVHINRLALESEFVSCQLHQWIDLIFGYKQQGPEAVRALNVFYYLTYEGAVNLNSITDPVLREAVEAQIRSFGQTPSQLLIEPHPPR

[2] = target: T1, lipopolysaccharide-responsive beige-like anchor protein (LRBA); assay: Nluc complementation with purified LRBA PH; assay type: cell-based
Procedure, shortened: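 HEK293T cells were transfected with three plasmids and treated with test compound in DMEM assay medium at 250.00, 100.00, 33.30, 10.00, 3.33, 1.00, 0.33, 0.10, 0.03 and 0.01 μM. Inhibition of the CTLA4–LRBA interaction was read as the Nluc/Firefly luciferase ratio by dual-luciferase assay. In the cell-free format, Flag-purified Sm-LRBA PH was preincubated with compound for 2 h at 25 °C. Myc-purified CTLA4 CT-Lg was then added for 18 h at 25 °C.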
Target sequence in this assay (P50851 2073-2489): as the sequence (P50851 2073-2489 limits assumed) above
Target sequence in this assay (P16410 36-223, further chain): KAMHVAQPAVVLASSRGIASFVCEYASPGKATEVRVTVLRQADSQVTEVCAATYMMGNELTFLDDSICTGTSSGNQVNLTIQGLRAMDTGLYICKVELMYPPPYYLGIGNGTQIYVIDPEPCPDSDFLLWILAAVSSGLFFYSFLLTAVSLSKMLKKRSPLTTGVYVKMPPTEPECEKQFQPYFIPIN

Compound	Kd [1] [µM]	IC50 [2] [µM]
c1ccc2ncc(-c3ccnc(N4CCNCC4)n3)cc2c1 [LC427, 3-(2-(piperazin-1-yl)pyrimidin-4-yl) quinoline]	19.6	
NCC1CCN(c2nccc(-c3ccc4ccccc4c3)n2)CC1 [WAY-262611]		0.34
